From article PMC9056355 (RSC Advances, 2020)

Legend:
mice (immobility in FST) = experiment: Forced swimming test; format: in vivo, Kunming mice; conditions: for Antidepressant activity in FST, significance compared with the control group: mice, 40 mg kg^-1; for Relationship between dose and antidepressant activity in FST: mice, 10, 20 and 40 mg kg^-1 (Fig. 3)
How it was run: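 Kunming mice (18–22 g) with free access to food and water; test compound in 0.5% methylcellulose or DMSO, given by intraperitoneal or subcutaneous injection at 40 mg kg−1; fluoxetine as positive control; test time 0.5 h. Read-out is immobility duration (s) and DID (%), compared with the control group by one-way ANOVA. A dose series of 10, 20 and 40 mg kg−1 was also run.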

5-HT1A receptor = molecular target: T1, 5-HT1A receptor (Homo sapiens, UniProt P08908); experiment: biochemical
T1 sequence (P08908 1-422): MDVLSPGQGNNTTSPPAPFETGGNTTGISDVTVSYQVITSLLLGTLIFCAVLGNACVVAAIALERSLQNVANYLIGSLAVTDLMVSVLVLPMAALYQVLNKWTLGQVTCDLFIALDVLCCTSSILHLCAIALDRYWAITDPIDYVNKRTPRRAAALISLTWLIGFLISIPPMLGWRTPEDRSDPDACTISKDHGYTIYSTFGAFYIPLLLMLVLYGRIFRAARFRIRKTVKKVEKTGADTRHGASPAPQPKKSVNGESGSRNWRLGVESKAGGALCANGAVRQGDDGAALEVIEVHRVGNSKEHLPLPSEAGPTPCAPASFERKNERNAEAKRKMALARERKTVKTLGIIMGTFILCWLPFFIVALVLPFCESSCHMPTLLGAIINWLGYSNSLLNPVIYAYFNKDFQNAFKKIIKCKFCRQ

[1] = test system: 5-HT concentration in the mice brain; experiment: Determination of brain 5-HT concentration by ELISA; format: in vivo; conditions: 40 mg kg^-1, 1 h after administration, n = 8 (Fig. 5)
mice (immobility in TST) = experiment: Tail suspension test; format: in vivo; conditions: 40 mg kg^-1, n = 8 (Fig. 4)
How it was run: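 Tail suspension test in Kunming mice (18–22 g), used as a second behavioural-despair model to confirm FST findings. Test compound at 40 mg kg−1 in 0.5% methylcellulose or DMSO, injected intraperitoneally or subcutaneously; fluoxetine at the same dose as positive control. Groups compared with control by one-way ANOVA.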

[2] = test system: spontaneous locomotor activity of mice; experiment: Open-field test; format: in vivo; conditions: 40 mg kg^-1, administered 1 h before the test, n = 8 (Fig. 6)
How it was run: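 Kunming mice given test compound at 40 mg kg−1 (0.5% methylcellulose or DMSO vehicle; intraperitoneal or subcutaneous) 1 h before placement in a novel open field. Spontaneous activity is counted as line crossings (locomotion), rearing (standing on hind legs) and grooming. n = 8 per group, values as mean ± SEM.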

O=C1CCc2ccc(OCc3nnc(SCc4ccc(F)cc4)o3)cc2N1 [Compound 5f, 7-((5-((4-Fluorobenzyl)thio)-1,3,4-oxadiazol-2-yl)methoxy)-3,4-dihydroquinolin-2(1H)-one]
Antidepressant activity in FST, significance compared with the control group (mice (immobility in FST)): significant

O=C1CCc2ccc(OCc3nnc(SCc4ccc(Cl)cc4)o3)cc2N1 [Compound 5g, 7-((5-((4-Chlorobenzyl)thio)-1,3,4-oxadiazol-2-yl)methoxy)-3,4-dihydroquinolin-2(1H)-one]
Ki (5-HT1A receptor): 1.77 ± 0.14 nM

O=C1CCc2ccc(OCc3nnc(SCc4ccc(C(F)(F)F)cc4)o3)cc2N1 [Compound 5h, 7-((5-((4-Trifluoromethylbenzyl)thio)-1,3,4-oxadiazol-2-yl)methoxy)-3,4-dihydroquinolin-2(1H)-one]
Ki (5-HT1A receptor): 2.73 ± 0.22 nM

CC(=O)Nc1cccc(OCc2nnc(SCc3ccccc3Cl)o2)c1 [Compound 10e, N-(3-((5-((2-Chlorobenzyl)thio)-1,3,4-oxadiazol-2-yl)methoxy)phenyl)acetamide]
Antidepressant activity in FST, significance compared with the control group (mice (immobility in FST)): high significant | Ki (5-HT1A receptor): 2.01 ± 0.18 nM

CC(=O)Nc1cccc(OCc2nnc(SCc3cccc(Cl)c3)o2)c1 [Compound 10f, N-(3-((5-((3-Chlorobenzyl)thio)-1,3,4-oxadiazol-2-yl)methoxy)phenyl)acetamide]
Antidepressant activity in FST, significance compared with the control group (mice (immobility in FST)): significant

CC(=O)Nc1cccc(OCc2nnc(SCc3ccc(Cl)cc3)o2)c1 [Compound 10g, N-(3-((5-((4-Chlorobenzyl)thio)-1,3,4-oxadiazol-2-yl)methoxy)phenyl)acetamide]
Effect on brain 5-HT concentration [1]: significantly (p < 0.05) increased the 5-HT concentration | Antidepressant activity in TST (mice (immobility in TST)): highly significant | Exploratory activity in open-field test (crossing, rearing, grooming) [2]: no significant difference | Antidepressant activity in FST, significance compared with the control group (mice (immobility in FST)): high significant | Relationship between dose and antidepressant activity in FST (mice (immobility in FST)): as the dose increases, the antidepressant activity increases | Ki (5-HT1A receptor): 1.68 ± 0.13 nM

CC(=O)Nc1cccc(OCc2nnc(SCc3ccc(C(F)(F)F)cc3)o2)c1 [Compound 10j, N-(3-((5-((4-Trifluoromethylbenzyl)thio)-1,3,4-oxadiazol-2-yl)methoxy)phenyl)acetamide]
Antidepressant activity in FST, significance compared with the control group (mice (immobility in FST)): high significant | Ki (5-HT1A receptor): 4.14 ± 0.16 nM

CC(=O)Nc1cccc(OCc2nnc(SCc3ccc(C)cc3)o2)c1 [Compound 10m, N-(3-((5-((4-Methylbenzyl)thio)-1,3,4-oxadiazol-2-yl)methoxy)phenyl)acetamide]
Antidepressant activity in FST, significance compared with the control group (mice (immobility in FST)): significant

CNCCC(Oc1ccc(C(F)(F)F)cc1)c1ccccc1 (centres unmarked) [Fluoxetine, reference compound]
Effect on brain 5-HT concentration [1]: significantly (p < 0.05) increased the 5-HT concentration | Relationship between dose and antidepressant activity in FST (mice (immobility in FST)): as the dose increases, the antidepressant activity increases
